Assay results taken from ChEMBL document CHEMBL1125034, “Design and synthesis of 4H-3,1-benzoxazin-4-ones as potent alternate substrate inhibitors of human leukocyte elastase” (J Med Chem, 1990).

Assays:
[1] = biological target: T1, Neutrophil elastase (Homo sapiens) (UniProt P08246); assay: Component deacylation rate constant for interaction with human leukocyte elastase
T1 sequence (whole entry): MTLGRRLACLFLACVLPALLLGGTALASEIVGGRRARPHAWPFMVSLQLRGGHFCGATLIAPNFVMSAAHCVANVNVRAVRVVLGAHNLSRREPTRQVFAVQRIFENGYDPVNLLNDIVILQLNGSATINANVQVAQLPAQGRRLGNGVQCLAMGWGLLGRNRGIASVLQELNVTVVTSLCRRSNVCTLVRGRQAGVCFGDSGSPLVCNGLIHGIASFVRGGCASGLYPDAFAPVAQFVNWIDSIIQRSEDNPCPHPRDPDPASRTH

[2] = biological target: T1, Neutrophil elastase (Homo sapiens); assay: Component acylation rate constant for interaction with human leukocyte elastase
[3] = Partition coefficient (logD7.4); format: physicochemical; conditions: octanol/water, pH 7.4
[4] = Alkaline hydrolysis rate of the compound; format: ADME
Outline: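 Alkaline hydrolysis rate constants measured at several pH values at 25 °C. Loss of the long-wavelength UV chromophore (λmax typically 300-345 nm) was followed by spectrophotometer.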

Neutrophil elastase = biological target: T2, Neutrophil elastase (Homo sapiens, UniProt P08246); assay: Inhibition of human leukocyte elastase
T2 sequence (P08246 whole entry): T1 sequence (whole entry)

With `Cc1cccc2nc(C(F)(F)F)oc(=O)c12` the Log koff [1] was -2.43, the Log kon [2] was 5.11 and the logD [3] was 2.9. For the same compound, the “Log kOH-” value [4] was 3.14 and the Ki (Neutrophil elastase) was 28.8 nM.
`O=c1oc(NCCc2ccccc2)nc2ccccc12` showed a Log koff [1] of -2.72, a Log kon [2] of 3.05 and a logD [3] of 3.2. The “Log kOH-” value [4] was 1.15 and the Ki (Neutrophil elastase) was 1700 nM.
In the case of `CC(C)Nc1nc2ccccc2c(=O)o1`, the Log koff [1] is reported as -2.51, the Log kon [2] is reported as 4.77 and the logD [3] is reported as 2.4. The “Log kOH-” value [4] was 1.21.
For `CCSc1nc2cccc(C)c2c(=O)o1`, the Log koff [1] was -2.85, the Log kon [2] was 6.18 and the logD [3] was 3.6. The “Log kOH-” value [4] was 1.58 and the Ki (Neutrophil elastase) was 0.933 nM.
Compound `CC(C)C[C@H](NC(=O)[C@@H]1CCCN1c1nc2ccccc2c(=O)o1)C(=O)NCC(N)=O` has a Log koff [1] of -3.64, a Log kon [2] of 4.04 and a logD [3] of 0.8. The “Log kOH-” value [4] was 1.26 and the Ki (Neutrophil elastase) was 20.9 nM.
In the case of `NC(=O)[C@H](Cc1ccccc1)NC(=O)[C@@H]1CCCN1c1nc2ccccc2c(=O)o1`, the Log koff [1] is reported as -3.27, the Log kon [2] is reported as 4.16 and the logD [3] is reported as 1.2. For the same compound, the “Log kOH-” value [4] was 1.23 and the Ki (Neutrophil elastase) was 37.2 nM.
Compound `O=c1oc(/C=C/c2ccccc2)nc2ccccc12` has a Log koff [1] of -2.5, a Log kon [2] of 2.59 and a logD [3] of 3.9. The “Log kOH-” value [4] was 1.57 and the Ki (Neutrophil elastase) was 8130 nM.
`COC(=O)[C@H](Cc1ccc(O)cc1)Nc1nc2ccccc2c(=O)o1` gave a Log koff [1] of -3.07, a Log kon [2] of 3.28 and a logD [3] of 0.3. For the same compound, the “Log kOH-” value [4] was 1.28 and the Ki (Neutrophil elastase) was 447 nM.
`CC(C)C[C@H](NC(=O)C1CCCN1c1nc2ccccc2c(=O)o1)C(N)=O` (stereo partly drawn) gave a Log koff [1] of -3.49, a Log kon [2] of 4.18 and a logD [3] of 1. The “Log kOH-” value [4] was 1.27 and the Ki (Neutrophil elastase) was 21.4 nM.
With `CCCCNc1nc2cc(N)ccc2c(=O)o1` the Log koff [1] was -2.74, the Log kon [2] was 3.45 and the logD [3] was 1.7. For the same compound, the “Log kOH-” value [4] was -0.44 and the Ki (Neutrophil elastase) was 646 nM.
Compound `CCCCNc1nc2cccc(CC)c2c(=O)o1` has a Log koff [1] of -3.27, a Log kon [2] of 5.11 and a logD [3] of 3.8. The “Log kOH-” value [4] was 0.38.
`COC(=O)[C@H](CC(C)C)Nc1nc2ccccc2c(=O)o1` showed a Log koff [1] of -3.41, a Log kon [2] of 3.36 and a logD [3] of 3.2. For the same compound, the “Log kOH-” value [4] was 1.13 and the Ki (Neutrophil elastase) was 170 nM.
`COC(=O)[C@@H](CC(C)C)Nc1nc2ccccc2c(=O)o1` showed a Log koff [1] of -2.85, a Log kon [2] of 4.58 and a logD [3] of 3.2. The “Log kOH-” value [4] was 1.32 and the Ki (Neutrophil elastase) was 37.2 nM.
